Results pooled from the literature.
Compare with care: the assays were run in different laboratories. pIC50, pKi: −log10 of the molar value.
Cyp2e1: Cytochrome P450 2E1 (Cyp2e1, Rattus norvegicus, UniProt P05182)

CCCCCn1cc(C(=O)Nc2cccc3ccccc23)c2ccccc21 — microsomal CLint (metabolic stability; Sprague-Dawley rat, liver microsomes; 1 µM, pH 7.4): 310 µL/min/mg
COc1ccnc(C(=O)N[C@H]2COC(=O)[C@H](Cc3ccccc3)[C@@H](OC(=O)C(C)C)[C@H](C)OC2=O)c1OCOC(=O)C(C)C — LD50 (rat; topical): > 5000 mg/kg
CC(C)(C)NC(=O)N[C@H](C(=O)N1C[C@H]2[C@@H]([C@H]1C(=O)NC(CC1CCC1)C(=O)C(N)=O)C2(C)C)C(C)(C)C (stereo partly shown) — CC50 (Calu-3; cell growth or viability, MTT; 48 h): > 250 µM
Cc1ncc2n1-c1ccc(Cl)cc1C(c1ccccc1F)=NC2 — microsomal CLint (metabolic stability; male rat, liver microsomes; 1 µM): > 250 µL/min/mg
CCCCCn1nc(C(=O)Nc2cccc3ccccc23)c2ccccc21 — microsomal CLint (metabolic stability; Sprague-Dawley rat, liver microsomes; 1 µM, pH 7.4): 430 µL/min/mg
N=c1c2c(-c3ccccc3)c(-c3ccccc3)n(Cc3ccccc3)c2ncn1[C@H]1CC[C@H](O)CC1 — clearance (female minipig, plasma; intravenous, 0.25 mg/kg, single dose): 0.6 mL/min/kg
O=C(O)C(F)(F)C(F)(F)C(F)(F)C(F)(F)C(F)(F)C(F)(F)C(F)(F)F — Km (Solute carrier organic anion transporter family member 1B3 (SLCO1B3, Homo sapiens, UniProt Q9NPD5); transporter uptake, substrate; CHO; 1 min, pH 7.4): 91.6 µM
NC(=O)c1c(NC(=O)c2cnn3c(C(F)(F)F)cc(-c4ccccc4)nc23)sc2c1CCCC2 — CC50 (Calu-3; cell growth or viability, MTT; 48 h): > 125 µM
CCN(CC)CCNC(=O)c1c(C)[nH]c(/C=C2\C(=O)Nc3ccc(F)cc32)c1C — CC50 (Calu-3; cell growth or viability, resazurin): 45.7 µM
C=CC1CO1 (stereo not shown) — pKi (Cyp2e1; enzyme activity, inhibitor; rat, liver microsomes): 4.62
C=CC(=O)Nc1cccc(-c2snc3cc(-c4ccc(N)c(OC)c4)cnc23)c1 — CC50 (Calu-3; cell growth or viability, resazurin): > 60 µM
OCCCCO — activity vs control (Cyp2e1; enzyme activity, inhibitor; Fischer 344 rat, liver microsomes; 25 mM, 30 min): 17%
O=c1c(O[C@@H]2O[C@H](CO)[C@@H](O)[C@H](O)[C@H]2O)c(-c2ccc(O)cc2)oc2cc(O)cc(O)c12 — pIC50 (MCF7; cell growth or viability, WST-1): 4.80
